Test results published in ChEMBL document CHEMBL2406960, “Epimeric methylsulfinyladenosine derivatives from the marine ascidian Herdmania momus” (Bioorg Med Chem Lett, 2013).

Experiments:
[1] = Antiviral activity against Human rhinovirus 17 infected in human HeLa cells assessed as inhibition of virus-induced cytopathic effect by MTT assay; assay type: functional, cell-based, Human rhinovirus B17; details: Rhinovirus B
In short: (§1)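 Confluent HeLa monolayers, in duplicate, got samples (20 mg/mL DMSO stock) diluted in MEM/2% FBS, then virus at 200 CCID50 per well, and were incubated under CO2. Protection was read by MTT and by microscopic inspection. EC50 was the concentration protecting 50% of cells from virus-induced cytotoxicity.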

[2] = Cytotoxicity against human HeLa cells by MTT assay; assay type: cell-based
In short: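 Mock-infected confluent HeLa cells were treated in duplicate with samples (20 mg/mL DMSO stock) diluted in MEM/2% FBS and incubated under CO2. Viability was read by MTT plus microscopy. CC50 was the concentration that cut mock-infected control absorbance by 50%.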

Coxsackievirus B1 = experiment: Antiviral activity against Human coxsackievirus B1 infected in human HeLa cells assessed as inhibition of virus-induced cytopathic effect by MTT assay; assay type: functional, organism-based; details: Enterovirus B; in short: as §1
Coxsackievirus B3 = experiment: Antiviral activity against Human coxsackievirus B3 infected in human HeLa cells assessed as inhibition of virus-induced cytopathic effect by MTT assay; assay type: functional, organism-based; details: Enterovirus B; in short: as §1
Poliovirus 3 = experiment: Antiviral activity against Human poliovirus 3 infected in human HeLa cells assessed as inhibition of virus-induced cytopathic effect by MTT assay; assay type: functional, organism-based; details: Enterovirus C
In short: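 Confluent HeLa cells in 96-well plates, in duplicate; samples (20 mg/mL DMSO stock) diluted in MEM/2% FBS, then virus added at 200 CCID50 per well; incubated in CO2 incubator. Protection of cells from virus cytopathic effect read by MTT absorbance and microscopy; EC50 = concentration protecting 50% of cells. Cytotoxicity on mock-infected cells, CC50 = 50% absorbance reduction.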

rhinovirus B14 = experiment: Antiviral activity against Human rhinovirus 14 infected in human HeLa cells assessed as inhibition of virus-induced cytopathic effect by MTT assay; assay type: functional, organism-based; details: Rhinovirus B; in short: as §1
[3] = Antiviral activity against Human rhinovirus 71 infected in human HeLa cells assessed as inhibition of virus-induced cytopathic effect by MTT assay; assay type: functional, cell-based, Human rhinovirus A71; details: Rhinovirus A; in short: as §1

C[S+]([O-])C[C@H]1O[C@@H](n2cnc3c(N)ncnc32)[C@H](OC(=O)c2c[nH]c3cc(Br)c(O)cc23)[C@@H]1O (mixture of isomers)
> 100 µg/mL: EC50 [1] | CC50 [2] | EC50 (Coxsackievirus B1) | EC50 (Coxsackievirus B3) | EC50 (Poliovirus 3) | EC50 (rhinovirus B14) | EC50 [3]

C[S+]([O-])C[C@H]1O[C@@H](n2cnc3c(N)ncnc32)[C@H](O)[C@@H]1OC(=O)c1c[nH]c2cc(Br)c(O)cc12 (some centres undefined)
> 100 µg/mL: EC50 [1] | CC50 [2] | EC50 (Coxsackievirus B1) | EC50 (Coxsackievirus B3) | EC50 (Poliovirus 3) | EC50 (rhinovirus B14) | EC50 [3]
